Published values pooled from the literature.
Each line is one published result; the experiments were not run side by side.
PDE8A: High affinity cAMP-specific and IBMX-insensitive 3',5'-cyclic phosphodiesterase 8A (PDE8A, Homo sapiens, UniProt O60658)
BCKDK: Branched-chain alpha-ketoacid dehydrogenase kinase (BCKDK, Homo sapiens, UniProt O14874)
KAT2B: Histone acetyltransferase KAT2B (KAT2B, Homo sapiens, UniProt Q92831)
ALOX5: Polyunsaturated fatty acid 5-lipoxygenase (ALOX5, Homo sapiens, UniProt P09917)
PTPN7: Tyrosine-protein phosphatase non-receptor type 7 (PTPN7, Homo sapiens, UniProt P35236)
HDAC1: Histone deacetylase 1 (HDAC1, Homo sapiens, UniProt Q13547)
murD: UDP-N-acetylmuramoylalanine--D-glutamate ligase (murD, Escherichia coli K-12, UniProt P14900)

COc1cc(/C=C2\SC(=O)NC2=O)cc(F)c1OCCNc1nc2c(cnn2C2CCCC2)c(=O)[nH]1 — IC50 (PDE8A; enzyme activity, inhibitor): 0.091 µM
C=CC(=O)Nc1cc(Nc2nccc(Nc3cc(Cl)c(F)cc3C(C)(C)O)n2)c(OC)cc1N1CC[C@@H](N(C)C)C1 — IC50 (Tyrosine-protein kinase Yes (YES1, Homo sapiens, UniProt P07947); enzyme activity, inhibitor; with preincubation): 2.9 µM
CC[C@H](C)[C@H](NC(C)=O)C(=O)N[C@@H](CCC(=O)O)C(=O)N[C@H](C(=O)N[C@H](C=O)CC(=O)O)[C@@H](C)O — IC50 (Caspase-5 (CASP5, Homo sapiens, UniProt P51878); enzyme activity, inhibitor): 0.00644 µM
CCCC[C@@H](C(=O)N[C@@H](CC(=O)O)C(=O)N(C)[C@@H](Cc1ccccc1)C(N)=O)N(C)C(=O)[C@H](Cc1c[nH]c2ccccc12)NC(=O)CNC(=O)[C@H](Cc1ccc(O)cc1)NC(=O)[C@H](C)NC(=O)[C@@H](CCC(=O)O)NC(=O)CN1CCN(CC(=O)O)CCN(CC(=O)O)CCN(CC(=O)O)CC1 — IC50 (Gastrin/cholecystokinin type B receptor (Rattus norvegicus, UniProt P30553); ligand displacement, radioligand): 0.00453 µM
C[C@@H]1CCO[C@H]2Cn3cc(C(=O)NCc4ccc(F)cc4F)c(=O)c(O)c3C(=O)N12 — IC50 (Multidrug and toxin extrusion protein 2 (SLC47A2, Homo sapiens, UniProt Q86VL8); transporter uptake, inhibitor, radiometric; HEK293; 5 min, pH 8.5): 24.8 µM
CCCCc1nc(C)c(CC(=S)N(C)C)c(=O)n1Cc1ccc(-c2ccccc2-c2nnn[nH]2)cc1 — IC50 (BCKDK; enzyme activity, inhibitor): 51.9 µM
CCOCc1nc(O)c(-c2nnc(Cc3ccc(Cl)cn3)o2)c(O)c1-c1c(OC)cccc1OC — IC50 (Mu-type opioid receptor (OPRM1, Homo sapiens, UniProt P35372); ligand displacement, radioligand): > 30 µM
CCCCCCCCCCCCCCCc1cccc(O)c1C(=O)O — IC50 (KAT2B; enzyme activity, inhibitor, radiometric): > 200 µM
Cc1ccc(-c2cc(-c3ccc(-c4ccc(C(=O)O)cc4)[nH]3)nc3c(C(C)C)cccc23)cc1 — IC50 (Retinoic acid receptor beta (RARB, Homo sapiens, UniProt P10826); reporter gene, antagonist): > 3.3 µM
C=C(C)[C@@H]1CCC(C)=C[C@H]1c1c(O)cc(CCC)cc1O — IC50 (ALOX5; enzyme activity, inhibitor): 4.9 µM
CNC(=O)c1cc2c(Oc3ccc(NC(=O)C4(C(=O)Nc5ccc(F)cc5)CC4)cc3)ccnc2cc1OC — IC50 (Tyrosine-protein kinase Srms (SRMS, Homo sapiens, UniProt Q9H3Y6); enzyme activity, inhibitor, radiometric): 0.01 µM
CCc1cc(/C(C)=N/OCc2ccc(C3CCCCC3)c(C(F)(F)F)c2)ccc1CN1CC(C(=O)O)C1 — IC50 (Cytochrome P450 2A6 (CYP2A6, Homo sapiens, UniProt P11509); enzyme activity, inhibitor; human, liver microsomes; 20 min): > 1.1 µM
O=C(O)c1cc(O)c2c(c1)[C@H]([C@H]1c3cc(C(=O)O)cc(O)c3C(=O)c3c(O[C@@H]4O[C@H](CO)[C@@H](O)[C@H](O)[C@H]4O)cccc31)c1cccc(O[C@@H]3O[C@H](CO)[C@@H](O)[C@H](O)[C@H]3O)c1C2=O — IC50 (PTPN7; enzyme activity, inhibitor, fluorescence): 1 µM
COc1ccc(S(=O)(=O)ON=C2C=C(C)C(=O)C(C)=C2)cc1 — IC50 (KAT2B; enzyme activity, inhibitor, radiometric): 34.7 µM
O=C(NO)c1ccc(NC(=O)C2(c3ccc(F)cc3)CCCC2)c(F)c1 — IC50 (HDAC1; enzyme activity, inhibitor): 0.204 µM
O=C(Nc1ccc(C=NNS(=O)(=O)c2ccc3ccccc3c2)cc1)c1ccccc1[N+](=O)[O-] — IC50 (murD; enzyme activity, inhibitor, absorbance): 45 µM
CC1=CC[C@H]2[C@@H]([C@@H]1CC[C@H]1[C@]3(C)CC[C@H](O)C(C)(C)O[C@H]3CC[C@]1(C)O)C(C)(C)CC[C@]2(C)O — IC50 (ATP-dependent translocase ABCB1 (ABCB1, Homo sapiens, UniProt P08183); transporter efflux, inhibitor, fluorescence; KB-V1; 10 min): 50 to 100 µM
CCOc1nc2cccc(C(=O)O)c2n1Cc1ccc(-c2ccccc2-c2nnn[nH]2)cc1 — IC50 (BCKDK; enzyme activity, inhibitor): 4.28 µM
O=C1c2ccccc2-c2cccc3cccc1c23 — IC50 (PTPN7; enzyme activity, inhibitor, fluorescence): 35 µM
NC(=O)c1ccc[n+]([C@@H]2O[C@H](COP(=O)([O-])OP(=O)(O)OC[C@H]3O[C@@H](n4cnc5c(N)ncnc54)[C@H](O)[C@@H]3O)[C@@H](O)[C@H]2O)c1 — IC50 (Protein mono-ADP-ribosyltransferase PARP10 (PARP10, Homo sapiens, UniProt Q53GL7); enzyme activity, inhibitor): 456 µM
COc1ccc(C2=NN(C3CCCCCC3)C(=O)[C@@H]3CC=CC[C@H]23)cc1-c1ccc(C(N)=O)cc1 (relative stereo) — IC50 (PDE8A; enzyme activity, inhibitor): > 10 µM
CN1CCN(c2ccc(Nc3ncc4cc(C#N)c(=O)n(C5CCCC5)c4n3)cc2)CC1 — IC50 (TGF-beta receptor type-2 (TGFBR2, Homo sapiens, UniProt P37173); enzyme activity, inhibitor): 0.123 µM
O=C(Nc1ccccc1C=NNS(=O)(=O)c1ccc2ccccc2c1)c1ccc([N+](=O)[O-])cc1 — IC50 (murD; enzyme activity, inhibitor, absorbance): 43 µM
CCCc1nc2c(C)cc(-c3nc4ccccc4n3C)cc2n1Cc1ccc(-c2ccccc2C(=O)O)cc1 — IC50 (BCKDK; enzyme activity, inhibitor): > 300 µM
CC/C=C\C/C=C\C/C=C\C/C=C\C/C=C\CCCC(=O)O — IC50 (DNA polymerase subunit gamma-1 (POLG, Homo sapiens, UniProt P54098); enzyme activity, inhibitor): 23.9 µM
CCCCC(=O)N(Cc1ccc(-c2ccccc2-c2nnn[nH]2)cc1)[C@H](C(=O)O)C(C)C — IC50 (BCKDK; enzyme activity, inhibitor): 1.67 µM
COC(=O)[C@]1(O)C[C@@H](O)[C@@H](O)[C@H](OC(=O)/C=C/c2ccc(O)c(O)c2)C1 — IC50 (Histone deacetylase 8 (HDAC8, Homo sapiens, UniProt Q9BY41); enzyme activity, inhibitor): 8.22 µM
CCCC[C@H](NC(=O)[C@H](C)c1c(C)[nH]c2ccc(O)cc12)c1ncc(-c2cc3ccccc3nc2OC)[nH]1 — IC50 (HDAC1; enzyme activity, inhibitor): 0.04 µM
CCCc1nc(C(C)(C)O)c(C(=O)O)n1Cc1ccc(-c2ccccc2-c2nnn[nH]2)cc1 — IC50 (BCKDK; enzyme activity, inhibitor): 198 µM
O=C(Nc1ccc(C=NNS(=O)(=O)c2ccc3ccccc3c2)cc1)c1ccccc1Br — IC50 (murD; enzyme activity, inhibitor, absorbance): 55 µM
CCCCCc1cc(O)c(C/C=C(\C)CCC=C(C)C)c(O)c1 — IC50 (ALOX5; enzyme activity, inhibitor): 0.7 µM
O=C(O)C(=O)CC(=O)c1cccc(N(Cc2ccccc2)Cc2ccccc2)c1 — IC50 (PTPN7; enzyme activity, inhibitor, absorbance; pH 7): 87 µM
C=C(C)[C@@H]1CCC(C)=C[C@H]1c1c(O)cc(CCCCC)cc1O — IC50 (ALOX5; enzyme activity, inhibitor): 4.3 µM
CCn1ncc2c1-c1cnc(N)c(c1)O[C@H](C)c1cc(F)ccc1-c1nn(C)nc1C2 — IC50 (Ephrin type-A receptor 6 (EPHA6, Homo sapiens, UniProt Q9UF33); enzyme activity, inhibitor, radiometric): 0.116 µM
